Data set [1] concerns Rattus norvegicus. Nature of the data set: Antiinflammatory activity against carrageenan-induced hind paw oedema in Charles foster rat assessed as inhibition of paw oedema at 50 mg/kg, po after 1 hr. Details: scale not given: the % may be the effect or the level left. In kind it is functional. In short, it runs like this:
(§1)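 Charles-Foster albino rats of either sex, no pregnant females, 70–95 days old, 100–150 g. Oral dose of 25, 50 or 100 mg/kg given 1 h before carrageenan. Carrageenan was a fresh 1% suspension in 0.9% saline, 0.05 mL under the plantar aponeurosis of the right hind paw. Paw volume measured by plethysmometer before and 3 h after carrageenan. Result is percent inhibition of oedema.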
A general note: The carrageenan paw model is a standard test of acute inflammation.

In data set [2] the test system is Mus musculus. The data set is described as follows: Analgesic activity in Albino mouse assessed as number of acetic acid-induced writhing at 50 mg/kg, po after 30 min. In kind it is functional.
Data set [3] can be described thus: Acute toxicity in albino mouse assessed as percent mortality after 24 hrs. The data set is classed as organism-based. The conditions noted are these: in vivo, read-out: ALD50.
The species named for data set [4] is Rattus norvegicus. Nature of the data set: Ulcerogenic activity in 24 hrs fasted Charles foster rat. In kind it is functional. In short, it runs like this: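 Albino rats fasted 24 h, then given compound. Killed 8 h after dosing. Stomach and small intestine examined for hyperaemia, epithelial shedding, petechial or frank haemorrhage, and erosion or ulceration with or without perforation. Any one of these counted as ulcerogenic. Route reported as i.p. for the UD50.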

The test system of data set [5] is Mus musculus. The data set is described as follows: Analgesic activity in Albino mouse assessed as number of acetic acid-induced writhing at 25 mg/kg, po after 30 min. The data set is classed as functional. Background: Writhing tests count abdominal constrictions after an irritant is injected.
Data set [6] deals with Rattus norvegicus. The data set is described as follows: Antiinflammatory activity against carrageenan-induced hind paw oedema in Charles foster rat assessed as inhibition of paw oedema at 25 mg/kg, po after 1 hr. In kind it is functional. Further details: scale not given: the % may be the effect or the level left. In short, it runs like this: as §1
Data set [7] has as its system Mus musculus. The data set is described as follows: Analgesic activity in Albino mouse assessed as number of acetic acid-induced writhing at 100 mg/kg, po after 30 min. In kind it is functional.
Data set [8] deals with Rattus norvegicus. The data set is described as follows: Antiinflammatory activity against carrageenan-induced hind paw oedema in Charles foster rat assessed as inhibition of paw oedema at 100 mg/kg, po after 1 hr. Further details: scale not given: the % may be the effect or the level left. In kind it is functional. In short, it runs like this: as §1

For the compound `COc1ccc(/C=N/NCc2nc3ccc(Br)cc3c(=O)n2-c2nc(-c3ccc(Cl)cc3)cs2)cc1`, the Activity in data set [1] is 23.29%; in data set [2], 21.69%. Moreover, the LD50 at 24 h in data set [3] was more than 1000 mg/kg.
On the same counts, the results for `O=C1CSC(c2ccc(O)cc2)N1NCc1nc2ccc(Br)cc2c(=O)n1-c1nc(-c2ccc(Cl)cc2)cs1` (centres undefined) are 35.13%, 33% and more than 1000 mg/kg.
For `Cc1ccc(/C=N/NCc2nc3ccc(Br)cc3c(=O)n2-c2nc(-c3ccc(Cl)cc3)cs2)cc1` the same measures were 19.14%, 18.52% and more than 1000 mg/kg.
For `O=C1C(Cl)C(c2ccccc2Cl)N1NCc1nc2ccc(Br)cc2c(=O)n1-c1nc(-c2ccc(Cl)cc2)cs1` (centres undefined) the same measures were 34.21%, 34.11% and more than 1000 mg/kg.
For the compound `O=C1CSC(c2ccccc2)N1NCc1nc2ccc(Br)cc2c(=O)n1-c1nc(-c2ccc(Cl)cc2)cs1` (centres undefined), the Activity in data set [1] is 33.88%; in data set [2] it was 32.45%. Further, the LD50 at 24 h in data set [3] is more than 1000 mg/kg.
Turning to `O=C1CSC(c2ccccc2Cl)N1NCc1nc2ccc(Br)cc2c(=O)n1-c1nc(-c2ccc(Cl)cc2)cs1` (centres undefined), the Activity came out at 38.35% in data set [1]; 14.22% in data set [5]; 37.36% in data set [2]; 17.84% in data set [6]; 61.12% in data set [7]; 67.45% in data set [8]. Also, the UD50 in data set [4] was determined as 195.6 mg/kg. For the same compound, the LD50 at 24 h in data set [3] is more than 1000 mg/kg.
Consider `O=C1C(Cl)C(c2ccccc2)N1NCc1nc2ccc(Br)cc2c(=O)n1-c1nc(-c2ccc(Cl)cc2)cs1` (centres undefined), for which the Activity turned out to be 29.16% in data set [1] and 28.59% in data set [2]. Further, the LD50 at 24 h in data set [3] was more than 1000 mg/kg.
On to `CCCCC1C(=O)N(c2ccccc2)N(c2ccccc2)C1=O` [PHENYLBUTAZONE], for which the Activity was determined as 38.9% in data set [1]; 16.3% in data set [5]; 36.5% in data set [2]; 18.46% in data set [6]; 60.23% in data set [7]; 66.58% in data set [8]. This compound also showed a UD50 in data set [4] of 66.6 mg/kg.
On to `O=c1c2cc(Br)ccc2nc(CN/N=C/c2ccc(O)cc2)n1-c1nc(-c2ccc(Cl)cc2)cs1`, for which the Activity in data set [1] turned out to be 20.23%; in data set [2], 18.96%. Moreover, the LD50 at 24 h in data set [3] is more than 1000 mg/kg.
On the same counts, the results for `CN(C)c1ccc(C2SCC(=O)N2NCc2nc3ccc(Br)cc3c(=O)n2-c2nc(-c3ccc(Cl)cc3)cs2)cc1` (centres undefined) are 32.89%, 28.76% and more than 1000 mg/kg.
As to `O=c1c2cc(Br)ccc2nc(CN/N=C/c2ccccc2)n1-c1nc(-c2ccc(Cl)cc2)cs1`, the Activity is given as 18.75% in data set [1] and 17.12% in data set [2]. For the same compound, the LD50 at 24 h in data set [3] was more than 1000 mg/kg.
On the same counts, the results for `COc1ccccc1C1C(Cl)C(=O)N1NCc1nc2ccc(Br)cc2c(=O)n1-c1nc(-c2ccc(Cl)cc2)cs1` (centres undefined) are 32.45%, 31.89% and more than 1000 mg/kg.
`COc1ccc(C2C(Cl)C(=O)N2NCc2nc3ccc(Br)cc3c(=O)n2-c2nc(-c3ccc(Cl)cc3)cs2)cc1` (centres undefined): the values for the Activity in data set [1] and in data set [2] were 31.67% and 30.67%, respectively. In addition, the LD50 at 24 h in data set [3] was more than 1000 mg/kg.
For `O=C1C(Cl)C(c2ccc(O)cc2)N1NCc1nc2ccc(Br)cc2c(=O)n1-c1nc(-c2ccc(Cl)cc2)cs1` (centres undefined) the same measures were 30.65%, 29.92% and more than 1000 mg/kg.
On the same counts, the results for `O=c1c2cc(Br)ccc2nc(CN/N=C/c2ccccc2Cl)n1-c1nc(-c2ccc(Cl)cc2)cs1` are 26.44%, 24.68% and more than 1000 mg/kg.
On to `CN(C)c1ccc(C2C(Cl)C(=O)N2NCc2nc3ccc(Br)cc3c(=O)n2-c2nc(-c3ccc(Cl)cc3)cs2)cc1` (centres undefined), for which the Activity was determined as 28.55% in data set [1] and 27.35% in data set [2]. In data set [3], the LD50 at 24 h was more than 1000 mg/kg.
For `COc1ccc(C2SCC(=O)N2NCc2nc3ccc(Br)cc3c(=O)n2-c2nc(-c3ccc(Cl)cc3)cs2)cc1` (centres undefined) the same measures were 36.11%, 34.27% and more than 1000 mg/kg.
For `COc1ccccc1/C=N/NCc1nc2ccc(Br)cc2c(=O)n1-c1nc(-c2ccc(Cl)cc2)cs1` the same measures were 24.66%, 22.18% and more than 1000 mg/kg.
On the same counts, the results for `O=c1c2cc(Br)ccc2nc(CN/N=C/c2ccc(Cl)cc2)n1-c1nc(-c2ccc(Cl)cc2)cs1` are 25.12%, 23.42% and more than 1000 mg/kg.
Regarding `Cc1ccc(C2SCC(=O)N2NCc2nc3ccc(Br)cc3c(=O)n2-c2nc(-c3ccc(Cl)cc3)cs2)cc1` (centres undefined), the Activity in data set [1] turned out to be 34.25%; in data set [2] it was 32.87%. Also, in data set [3], the LD50 at 24 h was more than 1000 mg/kg.
For `Cc1ccc(C2C(Cl)C(=O)N2NCc2nc3ccc(Br)cc3c(=O)n2-c2nc(-c3ccc(Cl)cc3)cs2)cc1` (centres undefined) the same measures were 29.88%, 29.12% and more than 1000 mg/kg.
For `COc1ccccc1C1SCC(=O)N1NCc1nc2ccc(Br)cc2c(=O)n1-c1nc(-c2ccc(Cl)cc2)cs1` (centres undefined) the same measures were 36.98%, 35.43% and more than 1000 mg/kg.
Turning to `O=C1CSC(c2ccc(Cl)cc2)N1NCc1nc2ccc(Br)cc2c(=O)n1-c1nc(-c2ccc(Cl)cc2)cs1` (centres undefined), the figures for the Activity in data set [1] and in data set [2] were 37.06% and 36.26%, respectively. The LD50 at 24 h in data set [3] was more than 1000 mg/kg.
On the same counts, the results for `O=C1C(Cl)C(c2ccc(Cl)cc2)N1NCc1nc2ccc(Br)cc2c(=O)n1-c1nc(-c2ccc(Cl)cc2)cs1` (centres undefined) are 33.07%, 32.62% and more than 1000 mg/kg.
For `CN(C)c1ccc(/C=N/NCc2nc3ccc(Br)cc3c(=O)n2-c2nc(-c3ccc(Cl)cc3)cs2)cc1` the same measures were 17.88%, 16.84% and more than 1000 mg/kg.
